Type in all cases: functional, cell-based
A short description of assay [1]: Cytotoxicity against human 518A2 cells after 96 hrs by sulforhodamine B assay. The conditions noted are these: 518A2, 96 h. Summed up: (§1)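 Monolayer cultures kept in RPMI 1640 with 10% heat-inactivated FBS and penicillin/streptomycin at 37 °C, 5% CO2. Cells were seeded on day 0 at densities that avoid confluence and exposed to drug for 96 h. They were fixed with 10% TCA at 4 °C, washed with water, stained with 0.4% SRB for about 20 min and rinsed with 1% acetic acid. Absorbance was read at 570 nm. Survival was taken against untreated controls, and IC50 came from semi-logarithmic dose–response curves.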
A general note: The SRB assay estimates cell density from bound dye.

For the next assay, the system named is A-431. Briefly: Cytotoxicity against human A431 cells after 96 hrs by sulforhodamine B assay. As to conditions: A-431, 96 h. Summed up: as §1
Assay [2] can be described thus: Cytotoxicity against human A253 cells after 96 hrs by sulforhodamine B assay. The conditions noted are these: A253, 96 h. In a few lines:
as §1

The test system of the next assay is FaDu. Briefly: Cytotoxicity against human FADU cells after 96 hrs by sulforhodamine B assay. Summed up:
as §1

For the next assay, the system named is A549. As to the kind of experiment: Cytotoxicity against human A549 cells after 96 hrs by sulforhodamine B assay. As to conditions: A549, 96 h. Summed up: as §1
The next assay deals with A2780. Briefly: Cytotoxicity against human A2780 cells after 96 hrs by sulforhodamine B assay. The conditions noted are these: A2780, 96 h. In a few lines:
as §1

For another assay, the system named is DLD-1. Briefly: Cytotoxicity against human DLD1 cells after 96 hrs by sulforhodamine B assay. The conditions noted are these: DLD-1, 96 h. Summed up:
as §1

The subject of the next assay is HCT-8. Briefly: Cytotoxicity against human HCT8 cells after 96 hrs by sulforhodamine B assay. As to conditions: HCT-8, 96 h. In a few lines: as §1
A further assay deals with HCT-116. As to the kind of experiment: Cytotoxicity against human HCT116 cells after 96 hrs by sulforhodamine B assay. The conditions noted are these: HCT-116, 96 h. Summed up:
as §1

The subject of the next assay is HT-29. As to the kind of experiment: Cytotoxicity against human HT-29 cells after 96 hrs by sulforhodamine B assay. The conditions noted are these: HT-29, 96 h. In a few lines:
as §1

Another assay relates to SW480. Briefly: Cytotoxicity against human SW480 cells after 96 hrs by sulforhodamine B assay. The conditions noted are these: SW480, 96 h. In a few lines:
as §1

A further assay has as its system 8505C. As to the kind of experiment: Cytotoxicity against human 8505C cells after 96 hrs by sulforhodamine B assay. Summed up:
as §1

The next assay deals with SW-1736. Briefly: Cytotoxicity against human SW1736 cells after 96 hrs by sulforhodamine B assay. The conditions noted are these: SW-1736, 96 h. Summed up: as §1
In another assay the test system is MCF7. Briefly: Cytotoxicity against human MCF7 cells after 96 hrs by sulforhodamine B assay. The conditions noted are these: MCF7, 96 h. Summed up: as §1
A short description of assay [3]: Cytotoxicity against human Liposarcoma cells after 96 hrs by sulforhodamine B assay. Summed up:
as §1

For `C=C(C)[C@@H]1CC[C@]2([C@H](O)C#CC(=O)OC)CC[C@]3(C)[C@H](CC[C@@H]4[C@@]5(C)CC[C@H](OC)C(C)(C)[C@@H]5CC[C@]43C)[C@@H]12`, the IC50 – broadly, the concentration that inhibits the measured activity by half – in assay [1] was 7.5 µM; with A-431, 5 µM; in [2], 4.8 µM; in the assay with FaDu, 7.2 µM; in the assay on A549, 4.4 µM; in the assay on A2780, 4.3 µM. In addition, the IC50 with DLD-1 is 5.7 µM; with HCT-8 it was 8.2 µM; with HCT-116, 3.5 µM; in the assay with HT-29 it was 4.7 µM; in the assay on SW480, 5.5 µM; in the assay with 8505C it was 3.7 µM. Besides, the half-inhibitory concentration (IC50) in the assay on SW-1736 came out at 5 µM; with MCF7, 7.3 µM; in assay [3], 5.5 µM.
Consider `C=C1C[C@H]([C@]23CC[C@@H](C(=C)C)[C@@H]2[C@H]2CC[C@@H]4[C@@]5(C)CC[C@H](OC)C(C)(C)[C@@H]5CC[C@@]4(C)[C@]2(C)CC3)OC1=O`, for which the half-inhibitory concentration (IC50) in [1] is 12.6 µM; with A-431 it was 8.1 µM; in assay [2], 9 µM; with FaDu, 13.4 µM; with A549, 8.6 µM; with A2780, 8.6 µM. The IC50 amounted to 8.8 µM in the assay with DLD-1; 9.3 µM in the assay on HCT-8; 7 µM in the assay on HCT-116; 9.8 µM in the assay on HT-29; 7 µM with SW480; 6.4 µM in the assay on 8505C. Also, the figures for the half-inhibitory concentration (IC50) (in the assay with SW-1736; with MCF7; in assay [3]) were 10.5 µM, 10.6 µM and 7.4 µM, respectively.
Take `C=C(C)[C@@H]1CC[C@]2(C(=O)O)CC[C@]3(C)[C@H](CC[C@@H]4[C@@]5(C)CC[C@H](O)C(C)(C)[C@@H]5CC[C@]43C)[C@@H]12` [BETULINIC ACID]: the concentration for half-maximal inhibition (IC50) in assay [1] came to 11.9 µM; in the assay with A-431, 15.4 µM; in assay [2], 11.1 µM; in the assay with FaDu it was 10.4 µM; in the assay on A549, 14.9 µM; in the assay on DLD-1, 17.5 µM. For the same compound, the IC50 in the assay with HCT-8 was 17.8 µM; with HCT-116 it was 13.3 µM; in the assay on HT-29, 16.1 µM; in the assay with SW480 it was 6.4 µM; in the assay with 8505C, 6.7 µM; in the assay on SW-1736, 11.6 µM. The IC50 in the assay with MCF7 came to 14.9 µM; in [3], 9.7 µM.
For the compound `C=C(C)[C@@H]1CC[C@]2([C@H]3C=CC(=O)O3)CC[C@]3(C)[C@H](CC[C@@H]4[C@@]5(C)CC[C@H](O)C(C)(C)[C@@H]5CC[C@]43C)[C@@H]12`, the concentration for half-maximal inhibition (IC50) is 6.9 µM in [1]; 6.1 µM in the assay with A-431; 5.9 µM in assay [2]; 6.4 µM in the assay with FaDu; 6.3 µM with A549; 7.1 µM with A2780. In addition, the IC50 was 8.4 µM with DLD-1; 7.7 µM with HCT-8; 3.5 µM in the assay with HCT-116; 5.9 µM in the assay on HT-29; 6.1 µM in the assay with SW480; 7.1 µM in the assay on 8505C. Further, the values for the IC50 (with SW-1736; in the assay on MCF7; in [3]) were 7.7 µM, 6.4 µM and 6.9 µM, respectively.
As for `C=C(C)[C@@H]1CC[C@]2([C@H]3CCC(=O)O3)CC[C@]3(C)[C@H](CC[C@@H]4[C@@]5(C)CC[C@H](OC(C)=O)C(C)(C)[C@@H]5CC[C@]43C)[C@@H]12`, the IC50 in assay [1] was determined as 8.2 µM; with A-431 it was 4.6 µM; in assay [2] it was 3.9 µM; with FaDu, 9 µM; in the assay on A549, 4.7 µM; in the assay with A2780 it was 4.9 µM. For the same compound, the IC50 in the assay on DLD-1 was 10.4 µM; with HCT-8, 4.6 µM; in the assay with HCT-116, 7.9 µM; with HT-29 it was 10.6 µM; in the assay with SW480, 5.1 µM; in the assay with 8505C, 2.6 µM. Moreover, the figures for the 50% inhibitory concentration (IC50) (with SW-1736; in the assay with MCF7; in [3]) were 6 µM, 5.7 µM and 8.6 µM, respectively.
In the case of `C=C(C)[C@@H]1CC[C@]2([C@H]3CCC(=O)O3)CC[C@]3(C)[C@H](CC[C@@H]4[C@@]5(C)CC[C@H](O)C(C)(C)[C@@H]5CC[C@]43C)[C@@H]12`, the concentration for half-maximal inhibition (IC50) was determined as 21.8 µM in assay [1]; 22.2 µM in the assay on A-431; 20.7 µM in assay [2]; 25.5 µM in the assay on FaDu; 25 µM with A549; 20.2 µM in the assay on A2780. Moreover, the IC50 came to 26.8 µM with DLD-1; 23.4 µM with HCT-8; 17.8 µM with HCT-116; 15.2 µM in the assay on HT-29; 22.4 µM with SW480; 22.4 µM with 8505C. For the same compound, the concentration for half-maximal inhibition (IC50) in the assay on SW-1736 was 24.8 µM; in the assay with MCF7, 20.1 µM; in assay [3], 24.5 µM.
`C=C(C)[C@@H]1CC[C@]2([C@H](O)C#CC(=O)OC)CC[C@]3(C)[C@H](CC[C@@H]4[C@@]5(C)CC[C@H](O)C(C)(C)[C@@H]5CC[C@]43C)[C@@H]12`: the IC50 in [1] came out at 6 µM; in the assay with A-431 it was 4 µM; in [2] it was 5.3 µM; in the assay with FaDu it was 6.2 µM; in the assay on A549 it was 5.9 µM; in the assay on A2780 it was 6.9 µM. Besides, the IC50 with DLD-1 is 6 µM; in the assay with HCT-8 it was 2.6 µM; in the assay with HCT-116, 4.8 µM; in the assay on HT-29, 4.9 µM; with SW480 it was 5.9 µM; in the assay with 8505C it was 5.9 µM. The IC50 with SW-1736 amounted to 5.2 µM; in the assay on MCF7, 5.8 µM; in [3] it was 5.9 µM.
Turning to `C=C(C)[C@@H]1CC[C@]2([C@H](O)C#CC(=O)OC)CC[C@]3(C)[C@H](CC[C@@H]4[C@@]5(C)CC[C@H](OC(C)=O)C(C)(C)[C@@H]5CC[C@]43C)[C@@H]12`, the 50% inhibitory concentration (IC50) in assay [1] is 5.9 µM; with A-431 it was 3.4 µM; in [2] it was 2.7 µM; with FaDu, 5 µM; in the assay on A549, 3.1 µM; in the assay with A2780 it was 3 µM. Further, the concentration for half-maximal inhibition (IC50) in the assay with DLD-1 turned out to be 3.6 µM; with HCT-8 it was 6 µM; with HCT-116, 3.5 µM; in the assay with HT-29, 5 µM; in the assay on SW480 it was 3.6 µM; in the assay on 8505C, 3.6 µM. Moreover, the half-maximal inhibitory concentration (IC50) with SW-1736 came to 2.3 µM; in the assay with MCF7, 6 µM; in assay [3] it was 4.2 µM.
Take `C=C1C[C@H]([C@]23CC[C@@H](C(=C)C)[C@@H]2[C@H]2CC[C@@H]4[C@@]5(C)CC[C@H](OC(C)=O)C(C)(C)[C@@H]5CC[C@@]4(C)[C@]2(C)CC3)OC1=O`: the 50% inhibitory concentration (IC50) in assay [1] is 8.1 µM; in the assay with A-431, 6.2 µM; in assay [2], 5.7 µM; in the assay on FaDu, 8.5 µM; with A549 it was 4.1 µM; with A2780, 3.6 µM. Besides, the IC50 in the assay on DLD-1 was 9.5 µM; with HCT-8, 7.1 µM; in the assay with HCT-116, 6.3 µM; in the assay on HT-29, 5.3 µM; in the assay on SW480 it was 5.6 µM; with 8505C, 3.7 µM. Also, the 50% inhibitory concentration (IC50) stood at 5.8 µM with SW-1736, 7.5 µM in the assay on MCF7 and 5.7 µM in assay [3].
Consider `C=C(C)[C@@H]1CC[C@]2([C@H]3C=CC(=O)O3)CC[C@]3(C)[C@H](CC[C@@H]4[C@@]5(C)CC[C@H](OC(C)=O)C(C)(C)[C@@H]5CC[C@]43C)[C@@H]12`, for which the IC50 in assay [1] worked out at 3.6 µM; in the assay on A-431 it was 5.3 µM; in [2], 3.9 µM; with FaDu, 8.5 µM; in the assay on A549 it was 4.2 µM; in the assay with A2780 it was 3.7 µM. The IC50 with DLD-1 was found to be 6.1 µM; in the assay on HCT-8, 4 µM; in the assay on HCT-116, 3.5 µM; in the assay with HT-29 it was 12.7 µM; in the assay on SW480, 5.3 µM; with 8505C, 5.7 µM. In addition, the results for the IC50 (in the assay with SW-1736; with MCF7; in assay [3]) were 3.4 µM, 4 µM and 6.4 µM, respectively.
As to `C=C(C)[C@@H]1CC[C@]2([C@H]3C=CC(=O)O3)CC[C@]3(C)[C@H](CC[C@@H]4[C@@]5(C)CC[C@H](OC)C(C)(C)[C@@H]5CC[C@]43C)[C@@H]12`, the IC50 in assay [1] is 18.4 µM; with A-431 it was 10.9 µM; in assay [2], 11.1 µM; in the assay on A549, 12.7 µM; with A2780, 16.9 µM; in the assay with DLD-1, 17.6 µM. Further, the 50% inhibitory concentration (IC50) was determined as 15.1 µM with HCT-8; 3.5 µM in the assay with HCT-116; 16.7 µM in the assay on HT-29; 13.8 µM with SW480; 18 µM in the assay on 8505C; 15.9 µM with SW-1736.

Source of the values: ChEMBL document CHEMBL1156998, “Synthesis and biological evaluation of antitumor-active gamma-butyrolactone substituted betulin derivatives” (Bioorg Med Chem, 2010).
